Data as given in ChEMBL document CHEMBL1136377, “2,4-disubstituted pyrimidines: a novel class of KDR kinase inhibitors” (Bioorg Med Chem Lett, 2003).
Each block holds one compound with its values, some of them ahead of it.

Legend:
[1] = biological target: T1, Vascular endothelial growth factor receptor 2 (Homo sapiens, UniProt P35968); experiment: Biochemical inhibition of phosphorylation of a poly-Glu/Tyr (4:1) peptide substrate by isolated vascular endothelial growth factor receptor 2 (cloned and expressed as a GST-fusion protein).
[2] = biological target: T2, Vascular endothelial growth factor receptor (Homo sapiens, UniProt P17948+P35916+P35968); experiment: Inhibition of VEGFstimulated mitogenesis in human umbilical vein endothelial cells; type: functional, cell-based; conditions: endothelial cell
[3] = biological target: Vascular endothelial growth factor receptor 2 and 3 (KDR and Flt-4) (Homo sapiens) (UniProt P35916+P35968); experiment: Selectivity for VEGF-receptor 2 (KDR) over VEGF-receptor 3 (FLT-4); type: protein assay
[4] = biological target: VEGF-receptor 2 and tyrosine-protein kinase SRC (Homo sapiens) (UniProt P12931+P35968); experiment: Selectivity for VEGF-receptor (KDR) over c-SRC; type: protein assay
[5] = biological target: T2, Vascular endothelial growth factor receptor; experiment: Inhibition of VEGF-stimulated mitogenesis in human umbilical vein endothelial cells at 500 nM; type: functional, cell-based; conditions: Endothelial cell
[6] = biological target: Vascular endothelial growth factor receptor 1 and 2 (Flt-1 and KDR) (Homo sapiens) (UniProt P17948+P35968); experiment: Selectivity for VEGF-receptor 2 (KDR) over VEGF-receptor 1 (FLT-1); type: protein assay
[7] = biological target: VEGF-receptor 2 and Fibroblast growth factor receptor 1 (Homo sapiens) (UniProt P35968+P11362); experiment: Selectivity for VEGF-receptor 2 (KDR) over FGF-receptor 1; type: protein assay
[8] = biological target: T2, Vascular endothelial growth factor receptor; experiment: Inhibition of VEGFstimulated mitogenesis in human umbilical vein endothelial cells.; type: functional, cell-based; conditions: endothelial cell
[9] = biological target: VEGF-receptor 2 and PDGF-receptor beta (KDR and PDGFR beta) (Homo sapiens) (UniProt P09619+P35968); experiment: Selectivity for VEGF-receptor 2 (KDR) over PDGF-receptor beta; type: protein assay
[10] = biological target: VEGF-receptor 2 and Fibroblast growth factor receptor 2 (Homo sapiens) (UniProt P35968+P21802); experiment: Selectivity for VEGF-receptor 2 (KDR) over FGF-receptor 2; type: protein assay
[11] = biological target: T1, Vascular endothelial growth factor receptor 2; experiment: Biochemical inhibition of phosphorylation of a poly-Glu/Tyr (4:1) peptide substrate by isolated vascular endothelial growth factor receptor 2 (cloned and expressed as a GST-fusion protein)
[12] = Plasma clearance was determined; type: ADME, organism-based, Canis lupus familiaris; conditions: dog
[13] = Volume distribution constant was determined; type: ADME, organism-based, Canis lupus familiaris; conditions: dog, in vivo; read-out: Vdss
[14] = Partition coefficient (logP); type: physicochemical; conditions: octanol/water
In short: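 Partition coefficient measured by HPLC analysis of an octanol/phosphate buffer (pH 7.4) system.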

[15] = Half life period was determined; type: ADME, organism-based, Canis lupus familiaris; conditions: dog, in vivo

Sequence of VEGF-receptor 2 and Fibroblast growth factor receptor 1 (Homo sapiens) (P11362 whole entry, looked up): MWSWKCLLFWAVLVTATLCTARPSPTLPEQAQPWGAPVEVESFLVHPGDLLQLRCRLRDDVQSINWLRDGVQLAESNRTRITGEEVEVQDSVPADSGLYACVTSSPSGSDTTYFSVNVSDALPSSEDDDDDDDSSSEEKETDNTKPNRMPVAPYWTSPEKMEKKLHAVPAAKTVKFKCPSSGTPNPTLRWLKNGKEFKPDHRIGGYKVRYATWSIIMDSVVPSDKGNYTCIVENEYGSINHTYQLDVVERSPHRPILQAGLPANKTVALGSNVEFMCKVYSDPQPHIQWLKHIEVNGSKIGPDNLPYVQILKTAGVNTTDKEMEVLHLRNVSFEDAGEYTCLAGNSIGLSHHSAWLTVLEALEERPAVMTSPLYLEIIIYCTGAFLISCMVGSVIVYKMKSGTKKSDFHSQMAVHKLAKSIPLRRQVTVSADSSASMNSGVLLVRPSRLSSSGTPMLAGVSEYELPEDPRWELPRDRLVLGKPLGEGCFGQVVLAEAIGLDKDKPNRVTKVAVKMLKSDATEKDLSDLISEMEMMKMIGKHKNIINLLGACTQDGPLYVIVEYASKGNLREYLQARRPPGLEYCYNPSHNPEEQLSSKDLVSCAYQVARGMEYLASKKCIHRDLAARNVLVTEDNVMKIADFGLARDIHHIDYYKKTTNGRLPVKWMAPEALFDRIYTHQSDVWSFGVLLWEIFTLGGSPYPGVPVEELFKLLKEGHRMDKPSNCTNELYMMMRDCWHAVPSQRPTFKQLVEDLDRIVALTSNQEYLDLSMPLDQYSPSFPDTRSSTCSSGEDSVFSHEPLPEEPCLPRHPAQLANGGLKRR
Sequence of VEGF-receptor 2 and Fibroblast growth factor receptor 1 (Homo sapiens) (P35968 whole entry, looked up): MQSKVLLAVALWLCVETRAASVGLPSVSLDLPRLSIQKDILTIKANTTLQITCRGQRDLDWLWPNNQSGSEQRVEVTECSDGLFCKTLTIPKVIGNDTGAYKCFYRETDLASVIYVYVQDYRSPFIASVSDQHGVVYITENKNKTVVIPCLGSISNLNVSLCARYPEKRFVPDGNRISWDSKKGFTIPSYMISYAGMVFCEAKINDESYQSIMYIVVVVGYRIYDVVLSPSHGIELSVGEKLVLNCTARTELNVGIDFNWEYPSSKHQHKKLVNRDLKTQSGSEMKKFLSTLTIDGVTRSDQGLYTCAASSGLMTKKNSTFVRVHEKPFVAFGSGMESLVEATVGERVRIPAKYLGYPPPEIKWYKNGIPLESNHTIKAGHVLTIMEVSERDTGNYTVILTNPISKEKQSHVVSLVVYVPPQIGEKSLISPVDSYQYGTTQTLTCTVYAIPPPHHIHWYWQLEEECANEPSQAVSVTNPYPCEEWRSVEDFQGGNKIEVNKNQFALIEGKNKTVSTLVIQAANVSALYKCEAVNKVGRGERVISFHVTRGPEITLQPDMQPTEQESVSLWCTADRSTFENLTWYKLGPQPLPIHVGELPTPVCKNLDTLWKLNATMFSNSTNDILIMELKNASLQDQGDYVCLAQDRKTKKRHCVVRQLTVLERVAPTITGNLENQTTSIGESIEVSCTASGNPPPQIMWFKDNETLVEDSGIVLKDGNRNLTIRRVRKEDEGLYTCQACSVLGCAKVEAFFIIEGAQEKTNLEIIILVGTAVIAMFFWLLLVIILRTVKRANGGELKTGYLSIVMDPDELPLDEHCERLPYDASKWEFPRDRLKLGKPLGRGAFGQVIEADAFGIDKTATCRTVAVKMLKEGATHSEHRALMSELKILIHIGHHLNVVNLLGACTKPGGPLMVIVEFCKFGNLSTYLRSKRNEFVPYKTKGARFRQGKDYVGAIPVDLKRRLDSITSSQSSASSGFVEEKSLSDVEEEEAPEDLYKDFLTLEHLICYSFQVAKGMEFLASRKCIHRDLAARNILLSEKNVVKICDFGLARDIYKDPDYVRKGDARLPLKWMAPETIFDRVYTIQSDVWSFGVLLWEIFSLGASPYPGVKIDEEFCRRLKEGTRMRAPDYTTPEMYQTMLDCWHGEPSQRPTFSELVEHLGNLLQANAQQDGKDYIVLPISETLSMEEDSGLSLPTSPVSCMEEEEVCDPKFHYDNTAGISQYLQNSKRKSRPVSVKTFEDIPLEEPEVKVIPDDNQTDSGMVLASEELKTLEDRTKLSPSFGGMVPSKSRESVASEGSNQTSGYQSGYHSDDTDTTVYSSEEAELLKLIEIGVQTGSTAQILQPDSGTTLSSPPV
T1 sequence (P35968 whole entry, the tested form may be a part): as the sequence (P35968 whole entry, looked up) above
Sequence of Vascular endothelial growth factor receptor 1 and 2 (Flt-1 and KDR) (Homo sapiens) (P17948 whole entry, looked up): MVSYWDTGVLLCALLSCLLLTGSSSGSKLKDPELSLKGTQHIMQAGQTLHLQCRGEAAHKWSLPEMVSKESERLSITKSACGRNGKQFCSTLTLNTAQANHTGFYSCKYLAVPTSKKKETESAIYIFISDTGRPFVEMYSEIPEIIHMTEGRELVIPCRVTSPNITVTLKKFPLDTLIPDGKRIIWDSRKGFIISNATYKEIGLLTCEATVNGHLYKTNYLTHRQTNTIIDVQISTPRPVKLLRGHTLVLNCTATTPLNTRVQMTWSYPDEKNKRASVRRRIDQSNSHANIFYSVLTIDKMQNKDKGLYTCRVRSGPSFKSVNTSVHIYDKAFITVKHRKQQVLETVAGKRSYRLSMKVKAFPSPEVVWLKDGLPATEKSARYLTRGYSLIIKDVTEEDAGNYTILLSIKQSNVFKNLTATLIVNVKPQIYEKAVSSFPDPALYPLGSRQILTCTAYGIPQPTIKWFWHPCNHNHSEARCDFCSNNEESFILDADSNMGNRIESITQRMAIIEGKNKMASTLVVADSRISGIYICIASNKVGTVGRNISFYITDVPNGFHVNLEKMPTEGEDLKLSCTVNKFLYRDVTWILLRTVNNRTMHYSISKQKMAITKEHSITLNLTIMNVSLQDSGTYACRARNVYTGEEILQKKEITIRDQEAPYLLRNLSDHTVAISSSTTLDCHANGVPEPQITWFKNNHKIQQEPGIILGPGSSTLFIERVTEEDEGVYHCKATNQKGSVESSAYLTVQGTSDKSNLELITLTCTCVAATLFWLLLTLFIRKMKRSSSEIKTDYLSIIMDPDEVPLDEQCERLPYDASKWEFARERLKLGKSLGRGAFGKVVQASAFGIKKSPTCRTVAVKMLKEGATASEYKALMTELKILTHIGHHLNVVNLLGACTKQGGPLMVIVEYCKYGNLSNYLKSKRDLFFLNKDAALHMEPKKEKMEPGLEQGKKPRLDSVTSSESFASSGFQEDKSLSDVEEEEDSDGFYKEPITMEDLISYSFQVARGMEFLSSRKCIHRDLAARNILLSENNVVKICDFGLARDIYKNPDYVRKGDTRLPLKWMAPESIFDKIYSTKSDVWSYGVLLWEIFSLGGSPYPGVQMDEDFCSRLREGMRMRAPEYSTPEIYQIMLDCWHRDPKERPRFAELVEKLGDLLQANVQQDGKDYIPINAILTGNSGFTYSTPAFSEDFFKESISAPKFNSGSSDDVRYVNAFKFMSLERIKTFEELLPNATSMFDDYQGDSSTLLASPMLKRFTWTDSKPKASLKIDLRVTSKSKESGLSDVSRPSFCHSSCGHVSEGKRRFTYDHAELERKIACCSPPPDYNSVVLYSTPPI
Sequence of Vascular endothelial growth factor receptor 1 and 2 (Flt-1 and KDR) (Homo sapiens) (P35968 whole entry, looked up): as the sequence (P35968 whole entry, looked up) above
Sequence of Vascular endothelial growth factor receptor 2 and 3 (KDR and Flt-4) (Homo sapiens) (P35916 whole entry, looked up): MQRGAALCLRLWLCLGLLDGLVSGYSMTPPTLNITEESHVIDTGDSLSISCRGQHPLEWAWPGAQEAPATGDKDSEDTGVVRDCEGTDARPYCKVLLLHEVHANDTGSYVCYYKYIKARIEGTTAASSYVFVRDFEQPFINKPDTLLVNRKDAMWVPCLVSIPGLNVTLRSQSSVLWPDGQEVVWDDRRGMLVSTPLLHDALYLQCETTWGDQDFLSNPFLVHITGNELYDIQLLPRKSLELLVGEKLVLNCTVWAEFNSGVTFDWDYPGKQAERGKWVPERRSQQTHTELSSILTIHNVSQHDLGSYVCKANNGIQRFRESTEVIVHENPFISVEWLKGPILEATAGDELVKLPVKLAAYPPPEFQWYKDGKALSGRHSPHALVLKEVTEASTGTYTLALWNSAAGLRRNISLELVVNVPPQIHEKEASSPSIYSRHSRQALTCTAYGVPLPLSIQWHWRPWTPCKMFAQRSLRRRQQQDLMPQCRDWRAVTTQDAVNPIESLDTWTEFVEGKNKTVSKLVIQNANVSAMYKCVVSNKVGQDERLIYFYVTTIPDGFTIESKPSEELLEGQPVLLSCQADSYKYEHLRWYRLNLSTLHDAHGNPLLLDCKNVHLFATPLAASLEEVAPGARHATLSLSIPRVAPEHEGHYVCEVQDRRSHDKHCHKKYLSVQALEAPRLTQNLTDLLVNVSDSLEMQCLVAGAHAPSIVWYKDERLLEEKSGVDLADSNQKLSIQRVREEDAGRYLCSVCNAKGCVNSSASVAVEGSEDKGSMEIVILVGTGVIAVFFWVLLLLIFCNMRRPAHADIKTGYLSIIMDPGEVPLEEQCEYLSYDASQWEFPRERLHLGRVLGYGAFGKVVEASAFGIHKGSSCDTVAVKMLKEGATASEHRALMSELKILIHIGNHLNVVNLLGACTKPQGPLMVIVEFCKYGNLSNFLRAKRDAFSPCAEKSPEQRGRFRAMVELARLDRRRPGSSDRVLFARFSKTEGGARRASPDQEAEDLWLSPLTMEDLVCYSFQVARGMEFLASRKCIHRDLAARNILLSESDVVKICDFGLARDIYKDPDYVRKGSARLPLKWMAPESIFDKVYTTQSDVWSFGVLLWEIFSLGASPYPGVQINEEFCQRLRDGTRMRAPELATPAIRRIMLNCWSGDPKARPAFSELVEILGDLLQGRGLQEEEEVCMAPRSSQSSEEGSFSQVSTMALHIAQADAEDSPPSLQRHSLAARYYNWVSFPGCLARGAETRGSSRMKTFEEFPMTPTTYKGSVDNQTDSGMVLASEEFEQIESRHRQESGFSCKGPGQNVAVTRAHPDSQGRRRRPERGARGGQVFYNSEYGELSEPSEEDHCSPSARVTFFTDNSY
Sequence of Vascular endothelial growth factor receptor 2 and 3 (KDR and Flt-4) (Homo sapiens) (P35968 whole entry, looked up): as the sequence (P35968 whole entry, looked up) above

- IC50 [1]: 0.005 µM
- IC50 [2]: 0.022 µM
SMILES: COc1cc(Nc2nccc(-n3ccnc3-c3ccccc3)n2)cc(OC)c1

- IC50 [1]: 0.026 µM
SMILES: Clc1cc(Cl)cc(Nc2nccc(-n3ccnc3-c3ccccc3)n2)c1

- IC50 [1]: 0.279 µM
SMILES: Cc1ccc(Nc2nccc(-n3ccnc3-c3ccccc3)n2)cc1

- IC50 [1]: 19 µM
SMILES: COc1cc(Nc2nccc(-n3ccnc3-c3ccccc3)n2)cc(C(F)(F)F)c1

- Selectivity [3]: 5
- Selectivity [4]: 11
- inhibition [5]: 8%
- Selectivity [6]: 13
- IC50 [1]: 0.105 µM
- Selectivity [7]: 295
SMILES: c1ccc(Nc2nccc(-n3ccnc3-c3ccccc3)n2)cc1

- IC50 [1]: 0.032 µM
- IC50 [2]: 0.396 µM
SMILES: CC(=O)N1CCN(Cc2cc(C)cc(Nc3nccc(-n4ccnc4-c4ccccc4)n3)c2)CC1

- IC50 [1]: 0.025 µM
SMILES: Clc1cccc(Nc2nccc(-n3ccnc3-c3ccccc3)n2)c1

- IC50 [1]: 0.077 µM
SMILES: FC(F)(F)c1cc(Nc2nccc(-n3ccnc3-c3ccccc3)n2)cc(C(F)(F)F)c1

- IC50 [1]: 0.34 µM
SMILES: c1ccc(-c2nccn2-c2ccnc(Nc3cccnc3)n2)cc1

- IC50 [1]: 0.892 µM
SMILES: Cc1cc(C)cc(Nc2cc(-n3ccnc3-c3ccccc3)ccn2)c1

- IC50 [1]: 0.005 µM
- IC50 [2]: 0.026 µM
SMILES: Cc1cc(Nc2nccc(-n3ccnc3-c3ccccc3)n2)cc(C(F)(F)F)c1

- IC50 [1]: 3.57 µM
SMILES: [O-][n+]1cccc(Nc2nccc(-n3ccnc3-c3ccccc3)n2)c1

- IC50 [1]: 0.392 µM
SMILES: COc1ccc(Nc2nccc(-n3ccnc3-c3ccccc3)n2)cc1

- IC50 [1]: 1.81 µM
SMILES: Cc1cc(C)cc(Nc2cc(-n3ccnc3-c3ccccc3)ncn2)c1

- IC50 [1]: 0.273 µM
SMILES: c1ccc(-c2nccn2-c2ccnc(Nc3ccncc3)n2)cc1

- Selectivity [3]: 13
- IC50 [8]: 0.151 µM
- Selectivity [4]: 11
- Selectivity [9]: 22
- Selectivity [6]: 103
- Selectivity [10]: 686
- IC50 [1]: 0.018 µM
- Selectivity [7]: 1020
SMILES: Cc1cccc(Nc2nccc(-n3ccnc3-c3ccccc3)n2)c1

- IC50 [1]: 0.01 µM
- IC50 [2]: 0.303 µM
SMILES: FC(F)(F)c1cccc(Nc2nccc(-n3ccnc3-c3ccccc3)n2)c1

- IC50 [11]: 0.009 µM
- IC50 [2]: 0.023 µM
SMILES: Cc1cc(CO)cc(Nc2nccc(-n3ccnc3-c3ccccc3)n2)c1

- IC50 [1]: 0.02 µM
- IC50 [2]: 0.088 µM
SMILES: COc1cccc(Nc2nccc(-n3ccnc3-c3ccccc3)n2)c1

- IC50 [1]: 3.08 µM
SMILES: Cc1ccccc1Nc1nccc(-n2ccnc2-c2ccccc2)n1

- IC50 [1]: 0.289 µM
SMILES: COc1ccccc1Nc1nccc(-n2ccnc2-c2ccccc2)n1

- Selectivity [3]: 5
- clearance [12]: 30.1 mL/min/kg
- IC50 [8]: 0.019 µM
- Selectivity [4]: 10
- Selectivity [9]: 6
- Vd [13]: 1.11 L/kg
- logP [14]: 3.74
- Selectivity [6]: 30
- Selectivity [10]: 261
- IC50 [1]: 0.006 µM
- half-life [15]: 42.6 min
- Selectivity [7]: 606
SMILES: Cc1cc(C)cc(Nc2nccc(-n3ccnc3-c3ccccc3)n2)c1

- IC50 [1]: 6.83 µM
SMILES: c1ccc(-c2nccn2-c2ccnc(Nc3ccccn3)n2)cc1

- IC50 [1]: 0.45 µM
SMILES: Cc1cc(C)cc(Nc2nccc(-n3cc(C)nc3-c3ccccc3)n2)c1
